Counter-ions that a name gives are not always drawn.
system: HCT-116; assay: Cytotoxicity against human HCT116 cells assessed as reduction in cell viability after 24 hrs by SRB assay; format: functional, cell-based; conditions: HCT-116, 24 h
Summary of the method: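 Human colon cancer HCT-116 cells, read out by sulforhodamine B (SRB) staining, with adriamycin as the positive control.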

| SMILES | IC50 |
| --- | --- |
| CCC(=O)Nc1ccn([C@H]2CC[C@H](O)[C@@H](C)O2)c(=O)n1 | > 20 µM |
| C/C=C(\C)C(=O)Nc1ccn([C@H]2CC[C@H](O[C@H]3O[C@H](C)[C@@H](N(C)C)[C@H](O)[C@H]3O)[C@@H](C)O2)c(=O)n1 | 6.45 µM |
| C[C@H]1O[C@@H](n2ccc(NC(=O)CC(C)(C)O)nc2=O)CC[C@@H]1O | > 20 µM |
| CC(C)/C=C/C(=O)Nc1ccn([C@H]2CC[C@H](O)[C@@H](C)O2)c(=O)n1 | > 20 µM |
| COc1cccc2c1C(=O)c1c(O)c3c(c(O)c1C2=O)C[C@@](O)(C(=O)CO)C[C@@H]3O[C@H]1C[C@H](N)[C@H](O)[C@H](C)O1 [DOXORUBICIN HYDROCHLORIDE] | 0.06 µM |
| CC(=O)Nc1ccn([C@H]2CC[C@H](O)[C@@H](C)O2)c(=O)n1 | > 20 µM |
| C[C@H]1O[C@@H](n2ccc(NC(=O)Cc3ccccc3)nc2=O)CC[C@@H]1O | > 20 µM |
| CC(C)/C=C/C(=O)Nc1ccn([C@H]2CC[C@H](O[C@H]3O[C@H](C)[C@@H](N(C)C)[C@H](O)[C@H]3O)[C@@H](C)O2)c(=O)n1 | 0.78 µM |
| CC(C)C(=O)Nc1ccn([C@H]2CC[C@H](O)[C@@H](C)O2)c(=O)n1 | > 20 µM |
| CC(C)CCC(=O)Nc1ccn([C@H]2CC[C@H](O)[C@@H](C)O2)c(=O)n1 | > 20 µM |
| CC(C)=CCC(=O)Nc1ccn([C@H]2CC[C@H](O)[C@@H](C)O2)c(=O)n1 | > 20 µM |
| CC(C)CCC(=O)Nc1ccn([C@H]2CC[C@H](O[C@H]3O[C@H](C)[C@@H](N(C)C)[C@H](O)[C@H]3O)[C@@H](C)O2)c(=O)n1 | 0.39 µM |
| CC(=O)C(C)Nc1ccc(C(=O)Nc2ccn([C@H]3CC[C@H](O)[C@@H](C)O3)c(=O)n2)cc1 (some centres not stated) | > 20 µM |
| CC(C)C(=O)Nc1ccc(C(=O)Nc2ccn([C@H]3CC[C@H](O[C@H]4O[C@H](C)[C@@H](N(C)C)[C@H](O)[C@H]4O)[C@@H](C)O3)c(=O)n2)cc1 | 6.63 µM |
| CCC(C)/C=C/C(=O)Nc1ccn([C@H]2CC[C@H](O[C@H]3O[C@H](C)[C@@H](N(C)C)[C@H](O)[C@H]3O)[C@@H](C)O2)c(=O)n1 (some centres not stated) | 0.89 µM |
| CC(C)CC(=O)Nc1ccn([C@H]2CC[C@H](O[C@H]3O[C@H](C)[C@@H](N(C)C)[C@H](O)[C@H]3O)[C@@H](C)O2)c(=O)n1 | 2.14 µM |
| CC(C)=CC(=O)Nc1ccn([C@H]2C[C@@H](O)[C@H](O)[C@@H](C)O2)c(=O)n1 | > 20 µM |
